Values joined by “and” are separate entries in the source; they are usually repeats but may differ in a detail not shown here. Equal values may be shown once. Active and inactive are the calls of the source.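 Rule for the calls: active = compounds lowering the cell viability light signal with a fitted AC50 at most twice the top dose tested; inconclusive = flat fit with 30 to 70% inhibition, or poor fit; inactive = the rest.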
Key:
[1] = tested on: MALME3 melanoma viability, CellTiter-Glo ATP luminescence, 24 h; assay: cytotoxicity in MALME3 melanoma cells – cell-based, CellTiter-Glo luminescence, dry powder samples, set 2, orthogonal assay for MITF inhibitor project, dose response (AID 624299)
In short: (§1)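 Measured by: CellTiter-Glo luminescence measuring cellular ATP | System: MALME3 melanoma cells | Doses: Multiple compound doses by pin transfer, day after seeding | Medium: Phenol-red-free IMDM with 10% FBS | Schedule: 37 °C compound incubation, 5 min RT before reading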

[2] = as above; conditions: MALME3 melanoma viability, CellTiter-Glo ATP luminescence, 24 h; at 35 µM (top of the series)
In short: as §1

Work on `O=C1C(NS(=O)(=O)c2ccc(Br)cc2)=C(N2CCOCC2)C(=O)c2ccccc21` yielded an AC50 [1] of 23.4 µM.
Compound `CC(=O)NC1=C(c2cccc(Cl)c2)C(=O)c2ccccc2C1=O` has an AC50 [1] of 13.1 µM.
Work on `C=C1C(=O)OC2C1CC/C(C)=C\CCC1(C)OC21` (configuration not stated) yielded an AC50 [1] of 22.9 µM.
For `COc1ccc(C(=O)NC2=C(c3ccc(OC(F)(F)F)cc3)C(=O)c3ccccc3C2=O)cc1`, the AC50 [1] was > 70 µM (inactive).
Work on `COc1ccc(C2=C(NC(=O)c3ccc(Cl)cc3)C(=O)c3ccccc3C2=O)cc1` yielded an AC50 [1] of 32 µM.
`C=CCNC1=C(N2CCCCC2)C(=O)c2ccccc2C1=O` gave an AC50 [1] of 1.61 µM.
`CC(=O)NC1=C(c2ccc(Cl)cc2)C(=O)c2ccccc2C1=O` showed an AC50 [1] of 13.9 µM.
For `NC1=C(c2ccc(OC(F)(F)F)cc2)C(=O)c2ccccc2C1=O`, the AC50 [1] was > 70 µM (inactive).
Work on `CCN1CCN(C2=C(NS(=O)(=O)c3cccs3)C(=O)c3ccccc3C2=O)CC1` yielded an AC50 [1] of 14.9 µM.
Work on `O=C1C(NS(=O)(=O)c2ccc(Br)s2)=C(N2CCOCC2)C(=O)c2ccccc21` yielded an AC50 [1] of 25.7 µM.
In the case of `O=C1C(NS(=O)(=O)c2ccc(Br)cc2)=C(c2ccc(OC(F)(F)F)cc2)C(=O)c2ccccc21`, the AC50 [1] is reported as > 70 µM (inactive).
Compound `COc1ccc(C2=C(NC(=O)c3ccccc3Cl)C(=O)c3ccccc3C2=O)cc1` has an AC50 [1] of 21.3 µM.
In the case of `C=CCNC1=C(NCCCN(CC)CC)C(=O)c2ccccc2C1=O`, the AC50 [1] is reported as 16.2 µM.
Compound `CN1CCN(C2=C(NS(=O)(=O)c3cccs3)C(=O)c3ccccc3C2=O)CC1` has an AC50 [1] of 11.7 µM.
Work on `Cc1ccc(C(=O)NC2=C(c3ccccc3)C(=O)c3ccccc3C2=O)o1` yielded an AC50 [1] of 23.7 µM.
For `C=CCNC1=C(N2CCN(CC)CC2)C(=O)c2ccccc2C1=O`, the AC50 [1] was 17.9 µM.
`O=C(NC1=C(N2CCSCC2)C(=O)c2ccccc2C1=O)c1ccc(Br)cc1` showed an AC50 [1] of 20.8 µM.
In the case of `Cc1nc2ccccc2n1/N=C/c1ccc([N+](=O)[O-])s1`, the AC50 [1] is reported as 11.3 µM.
With `C=CCNC1=C(Cl)C(=O)c2ccccc2C1=O` the AC50 [1] was 9.65 µM and 12.4 µM.
In the case of `O=C1C(NS(=O)(=O)c2ccc(Br)s2)=C(N2CCSCC2)C(=O)c2ccccc21`, the AC50 [1] is reported as 30.2 µM.
In the case of `O=C1C(Nc2ccccc2)=C(N2CCOCC2)C(=O)c2ccccc21`, the AC50 [1] is reported as 15.6 µM and 24.9 µM.
In the case of `CCN(CC)CCCNC1=C(N(C)C(C)=O)C(=O)c2ccccc2C1=O`, the AC50 [1] is reported as 3.12 µM.
Work on `O=C1C=C(Nc2ccccc2)C(=O)c2ccccc21` yielded an AC50 [1] of 2.18 µM.
For `COc1ccc(C2=C(NC(=O)c3ccc(OC)cc3-c3cccc(OC)c3)C(=O)c3ccccc3C2=O)cc1`, the activity change, negative = inhibition [2] was -8.34% (inactive).
In the case of `O=C(NC1=C(N2CCN(c3ccccc3)CC2)C(=O)c2ccccc2C1=O)c1ccccc1`, the activity change, negative = inhibition [2] is reported as -8.35% (inactive).
With `O=C(NC1=C(N2CCOCC2)C(=O)c2ccccc2C1=O)c1ccc(Br)cc1` the AC50 [1] was 16.1 µM.
For `CN1CCN(C2=C(NS(=O)(=O)c3ccccc3)C(=O)c3ccccc3C2=O)CC1`, the AC50 [1] was 7.3 µM.
With `O=C1C(NS(=O)(=O)c2ccc(Br)cc2)=C(N2CCN(c3ccccc3)CC2)C(=O)c2ccccc21` the activity change, negative = inhibition [2] was -51.2% (inactive).
`O=C1C(Nc2ccccc2)=C(N2CCCCC2)C(=O)c2ccccc21` showed an AC50 [1] of 5.84 µM.
With `C=CCNC1=C(N2CCOCC2)C(=O)c2ccccc2C1=O` the AC50 [1] was 5.76 µM.
For `CCN1CCN(C2=C(NC(=O)c3ccc(Br)cc3)C(=O)c3ccccc3C2=O)CC1`, the AC50 [1] was 1.79 µM.
In the case of `O=C(NC1=C(c2ccccc2)C(=O)c2ccccc2C1=O)c1ccc(Br)cc1`, the AC50 [1] is reported as > 70 µM (inactive).
`COC1=C(NS(=O)(=O)c2ccccc2)C(=O)c2ccccc2C1=O` gave an AC50 [1] of 13.4 µM.
Compound `O=C(CNc1cccc2ccccc12)N/N=C/c1ccc([N+](=O)[O-])o1` has an AC50 [1] of 22.8 µM.
For `COc1ccc(C2=C(NC(=O)c3cccc(OC)c3)C(=O)c3ccccc3C2=O)cc1`, the AC50 [1] was 26.8 µM.
For `O=C(NC1=C(c2ccc(Oc3ccccc3)cc2)C(=O)c2ccccc2C1=O)c1ccccc1`, the activity change, negative = inhibition [2] was -15.3% (inactive).
With `O=C1C(Nc2ccccc2)=C(N2CCSCC2)C(=O)c2ccccc21` the AC50 [1] was > 70 µM (inactive).
For `CC1CCN(CC(CS(=O)(=O)c2ccc([N+](=O)[O-])cc2)N2CCC(C)CC2)CC1` (configuration not stated), the AC50 [1] was 23 µM.
`O=C(NC1=C(c2ccccc2)C(=O)c2ccccc2C1=O)c1ccco1` gave an AC50 [1] of 23.5 µM.
In the case of `C=CCNC1=C(Nc2ccccc2)C(=O)c2ccccc2C1=O`, the AC50 [1] is reported as > 70 µM (inactive).
For `O=C(NC1=C(c2ccc(OC(F)(F)F)cc2)C(=O)c2ccccc2C1=O)c1ccccc1F`, the AC50 [1] was > 70 µM (inactive).
With `O=C1C(NCCCN2CCOCC2)=C(Nc2ccccc2)C(=O)c2ccccc21` the AC50 [1] was > 70 µM (inactive).
In the case of `COc1ccc(C2=C(N)C(=O)c3ccccc3C2=O)cc1`, the AC50 [1] is reported as > 70 µM (inactive).
With `O=C(NC1=C(N2CCOCC2)C(=O)c2ccccc2C1=O)c1ccccc1` the AC50 [1] was 24.4 µM.
For `COc1cccc(-c2cc(C(=O)NC3=C(Cl)C(=O)c4ccccc4C3=O)ccc2OC)c1`, the AC50 [1] was 16.3 µM.
In the case of `COc1ccc(C(=O)NC2=C(c3ccc(OC)cc3)C(=O)c3ccccc3C2=O)cc1`, the AC50 [1] is reported as 23.1 µM.
In the case of `COc1ccc(S(=O)(=O)N(C(C)=O)c2ccc(OC(C)=O)c3ccccc23)cc1[N+](=O)[O-]`, the AC50 [1] is reported as 19.6 µM.
With `O=C(NC1=C(c2ccc(OC(F)(F)F)cc2)C(=O)c2ccccc2C1=O)c1ccc(Br)cc1` the activity change, negative = inhibition [2] was 2.43% (inactive).
With `O=C1C(NS(=O)(=O)c2ccccc2)=C(N2CCOCC2)C(=O)c2ccccc21` the AC50 [1] was 26.9 µM.
`CC(=O)N(C)C1=C(N2CCOCC2)C(=O)c2ccccc2C1=O` showed an AC50 [1] of 7.36 µM.
For `CC(=O)N(C)C1=C(N2CCCCC2)C(=O)c2ccccc2C1=O`, the AC50 [1] was 4.94 µM.
`COc1cccc(C2=C(NC(=O)c3ccccc3)C(=O)c3ccccc3C2=O)c1` showed an AC50 [1] of 20.4 µM.
Work on `CN1CCN(C2=C(NS(=O)(=O)c3ccc(Br)s3)C(=O)c3ccccc3C2=O)CC1` yielded an AC50 [1] of 12.5 µM.
Compound `COc1ccc(C(=O)NC2=C(c3ccccc3)C(=O)c3ccccc3C2=O)cc1` has an AC50 [1] of 28.3 µM.
`CN1CCN(C2=C(Nc3ccccc3)C(=O)c3ccccc3C2=O)CC1` showed an AC50 [1] of 16.4 µM.
For `NC1=CC(=O)c2ccccc2C1=O`, the AC50 [1] was 7.89 µM.
In the case of `O=C(NC1=C(c2ccccc2)C(=O)c2ccccc2C1=O)c1ccccc1`, the AC50 [1] is reported as 32.2 µM.
With `O=C(NC1=C(N2CCCCC2)C(=O)c2ccccc2C1=O)c1ccccc1` the AC50 [1] was > 70 µM (inactive).
`CCN1CCN(C2=C(NS(=O)(=O)c3ccc(Br)s3)C(=O)c3ccccc3C2=O)CC1` showed an AC50 [1] of 17.2 µM.
With `C[C@@H](NC1=C(Nc2ccccc2)C(=O)c2ccccc2C1=O)c1ccccc1` the AC50 [1] was > 70 µM (inactive).
`NC1=C(NC(=O)c2ccccc2)C(=O)c2ccccc2C1=O` showed an AC50 [1] of 16.1 µM.
For `CCN1c2ccccc2NC2N=C(OC)C(c3ccccc3)C21` (configuration not stated), the AC50 [1] was 6.63 µM.
Work on `C=CCNC1=C(N(C)C(C)=O)C(=O)c2ccccc2C1=O` yielded an AC50 [1] of 0.7 µM.
In the case of `COc1ccc(C2=C(NC(=O)c3ccccc3OC)C(=O)c3ccccc3C2=O)cc1`, the AC50 [1] is reported as > 70 µM (inactive).
With `CCN1CCN(C2=C(NC(=O)c3ccccc3)C(=O)c3ccccc3C2=O)CC1` the AC50 [1] was 3.93 µM.
For `CCN1CCN(C2=C(NS(=O)(=O)c3ccc(Br)cc3)C(=O)c3ccccc3C2=O)CC1`, the AC50 [1] was 20 µM.
For `COc1ccc(C2=C(NC(=O)c3ccc4ccccc4c3)C(=O)c3ccccc3C2=O)cc1`, the activity change, negative = inhibition [2] was -7.26% (inactive).
With `C=CCNC1=C(NCC=C)C(=O)c2ccccc2C1=O` the activity change, negative = inhibition [2] was 2.12% (inactive).
For `C=CCNC1=C(NCCN(CC)CC)C(=O)c2ccccc2C1=O`, the AC50 [1] was 8.96 µM.
`CC(=O)NC1=C(c2ccccc2)C(=O)c2ccccc2C1=O` gave an AC50 [1] of 18.6 µM.
Work on `CN1CCN(C2=C(NC(=O)c3ccccc3)C(=O)c3ccccc3C2=O)CC1` yielded an AC50 [1] of 5.16 µM.
With `CN1CCN(C2=C(NS(=O)(=O)c3ccc(Br)cc3)C(=O)c3ccccc3C2=O)CC1` the AC50 [1] was > 70 µM (inactive).
In the case of `CC(=O)N(C)C1=C(N2CCN(C)CC2)C(=O)c2ccccc2C1=O`, the AC50 [1] is reported as 1.96 µM.
`CN1CCN(C2=C(NC(=O)c3ccc(Br)cc3)C(=O)c3ccccc3C2=O)CC1` showed an AC50 [1] of 1.93 µM.
For `O=C1C(Nc2ccccc2)=C(N2CCN(c3ccccc3)CC2)C(=O)c2ccccc21`, the AC50 [1] was > 70 µM (inactive).
For `CC(=O)NC1=C(c2ccc3c(c2)oc2ccccc23)C(=O)c2ccccc2C1=O`, the AC50 [1] was 22 µM.
In the case of `C=CCNC1=C(N2CCSCC2)C(=O)c2ccccc2C1=O`, the AC50 [1] is reported as 5.96 µM.
In the case of `C=CCNC1=C(NC(=O)c2ccccc2)C(=O)c2ccccc2C1=O`, the AC50 [1] is reported as > 70 µM (inactive).
`O=C1C(NS(=O)(=O)c2cccs2)=C(N2CCOCC2)C(=O)c2ccccc21` showed an AC50 [1] of 21.7 µM.
In the case of `CCN1CCN(C2=C(N(C)C(C)=O)C(=O)c3ccccc3C2=O)CC1`, the AC50 [1] is reported as 2.5 µM.
In the case of `COc1ccc(C2=C(NC(C)=O)C(=O)c3ccccc3C2=O)cc1`, the AC50 [1] is reported as 12 µM.
`CCN(CC)CCCNC1=C(Nc2ccccc2)C(=O)c2ccccc2C1=O` gave an AC50 [1] of 25.5 µM.
`O=C1C(NS(=O)(=O)c2ccc(Br)cc2)=C(N2CCCCC2)C(=O)c2ccccc21` showed an AC50 [1] of 31.5 µM.
With `O=C(NC1=C(N2CCSCC2)C(=O)c2ccccc2C1=O)c1ccccc1` the AC50 [1] was 18.8 µM.
Compound `CCN1CCN(C2=C(Nc3ccccc3)C(=O)c3ccccc3C2=O)CC1` has an AC50 [1] of 12.4 µM.
Work on `C=CCNC1=C(N2CCN(C)CC2)C(=O)c2ccccc2C1=O` yielded an AC50 [1] of 19.1 µM.
With `O=C(NC1=C(Cl)C(=O)c2ccccc2C1=O)c1ccccc1` the AC50 [1] was 5.7 µM.

Source: PubChem BioAssay AID624299 (Broad Institute, 2012)
